WT yeast gro inh: growth inhibition of WT strain, primary screen, mitochondrial fusion inhibitor project, WT and mutant strains, chemical genetic; mitochondrial fusion phenotypic screen; inhibition, % at 10 µM; 2.1% of 190,000 active; AID 1362, 2008; in the data active means inhibition above about 58%; tested in S. cerevisiae
MEKK2 WT-MEK5: modulators of MEK5 binding to wildtype MEKK2, primary screen, biochemical, multiplex bead flow cytometry, Alexa488-MEK5; Mitogen-activated protein kinase kinase kinase 2 (Homo sapiens), Q9Y2U5; Alexa488-MEK5 binding to MEKK2 WT; actives lie on both sides; binding response (% of control), % at 10 µM; 1.1% of 290,000 active; in the data active means binding response below about 67% or above about 130%
MEKK2 mut-MEK5: MEK5 binding signal on mutant MEKK2 PB1, primary screen, biochemical, multiplex bead flow cytometry, Alexa488-MEK5; Alexa488-MEK5 binding to MEKK2 mutant; percent response, % at 10 µM; 0.35% of 290,000 active; AID 1530, 2009; in the data active means percent response above about 24%, passing the limit was not always enough
ABCB1 inh: ABCB1 efflux pump inhibitors, primary screen, cell-based, multiplex, flow cytometry, ABCG2 counter-screen; CCRF-Adr cells, JC-1 efflux; inhibition, % at 6.6 µM; 0.067% of 190,000 active; AID 1326, 2008; in the data active means inhibition above about 40%;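 further: 0% = vehicle and 100% = reference inhibitor; higher value means more JC-1 retained so stronger ABCB1 efflux block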
ABCG2 block: ABCG2 efflux pump inhibitors, primary screen, multiplex with ABCB1, IgMXP3 cells, flow cytometry; JC-1 efflux; inhibition, % at 6.6 µM; 0.1% of 190,000 active; AID 1325, 2008;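 active means inhibition above 80%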;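 further: 0% = DMSO and 100% = nicardipine control wells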
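Times: 10 min at 25 °C | Test system: Two drug-resistant human cell lines, ABCG2 and ABCB1 | Quantity: 3 million cells/mL final, two lines in 1:1 ratio | Signal: Flow cytometry, 530 nm JC-1 signal | Dosing: Compound at 6.6 µM | Controls: Nicardipine and DMSO wells | Reagent: JC-1 as fluorescent efflux pump substrate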
MEKK3 PB1 HTS: modulators of MEKK3-MEK5 PB1 binding, primary screen, biochemical, wildtype MEKK3, multiplex bead flow cytometry, Alexa488-MEK5. bead-based flow cytometry, Alexa488-MEK5 binding to MEKK3; actives lie on both sides; 0 = blocked by unlabeled MEK5, 100 = vehicle. 1.4% of 290,000 active. Mitogen-activated protein kinase kinase kinase 3 (Homo sapiens), Q99759. binding response (% of control), % at 10 µM. AID 1529, 2009;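 active means binding response more than 3 SD above or below the average of its plate-row segment, actives on both sides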;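 further: Alexa488 bead fluorescence after subtracting the streptavidin-only scavenger bead signal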
Target sequence (Q99759 whole entry, looked up): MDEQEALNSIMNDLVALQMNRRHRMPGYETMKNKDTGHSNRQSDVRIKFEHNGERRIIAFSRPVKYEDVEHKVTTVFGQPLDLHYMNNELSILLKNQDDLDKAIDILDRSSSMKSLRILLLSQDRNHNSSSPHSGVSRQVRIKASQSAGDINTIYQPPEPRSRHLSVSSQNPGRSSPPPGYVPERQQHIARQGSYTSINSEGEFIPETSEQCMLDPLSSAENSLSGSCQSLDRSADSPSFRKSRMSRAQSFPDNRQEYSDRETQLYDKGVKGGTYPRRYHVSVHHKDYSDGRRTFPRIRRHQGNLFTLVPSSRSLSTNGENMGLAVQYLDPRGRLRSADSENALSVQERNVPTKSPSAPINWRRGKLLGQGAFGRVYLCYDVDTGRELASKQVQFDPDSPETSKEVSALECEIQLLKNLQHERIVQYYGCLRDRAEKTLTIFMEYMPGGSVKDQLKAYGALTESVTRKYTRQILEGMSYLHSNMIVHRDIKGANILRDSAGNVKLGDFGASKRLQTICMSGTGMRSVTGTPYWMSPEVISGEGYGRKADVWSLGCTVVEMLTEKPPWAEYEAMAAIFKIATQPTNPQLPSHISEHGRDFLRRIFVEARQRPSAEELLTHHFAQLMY
MEKK2wt confirm: modulators of MEK5 binding to wildtype MEKK2, confirmation, biochemical, single concentration, multiplex bead flow cytometry; shares compounds with MEKK3 PB1 HTS; Alexa488-MEK5 binding to MEKK2 WT; actives lie on both sides; binding response (% of control), % at 10 µM; 2.4% of 5,900 active; in the data active means binding response below about 16% or above about 210%; inactive means in between
MEKK2mut-MEK5: mutant MEKK2 PB1-MEK5 binding signal retest – biochemical, single concentration, multiplex bead flow cytometry, confirmation; 2% of 5,900 active; shares compounds with MEKK3 PB1 HTS; percent response, % at 10 µM; Alexa488-MEK5 binding to MEKK2 mutant; in the data active means percent response mostly above about 71%, no sharp cut-off; inactive means mostly below about 38%;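 further: higher means compound restores mutant binding toward wildtype level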
MEKK3 confirm: MEKK3 wild-type PB1 binding to MEK5, inhibitors, confirmation, biochemical, bead multiplex flow cytometry, single concentration, wildtype; shares compounds with MEKK3 PB1 HTS; Alexa488-MEK5 binding to MEKK3; stronger effect = lower value; binding response (% of control), % at 10 µM; 1.8% of 5,900 active; AID 1894, 2009;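 active means binding response below 72% of control, or above a set upper limit, though filed actives all read lower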;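 further: 100% = DMSO only wells and 0% = binding blocked by excess unlabeled MEK5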
* hit, by the source's call; . = not tested or not shown; [ ] = dose if it differs, or a comment. Only some compounds are listed: those with a hit (about 3.5% of all), similar ones and a draw of the others.

SMILES	WT yeast gro inh	MEKK2 WT-MEK5	MEKK2 mut-MEK5	ABCB1 inh	ABCG2 block	MEKK3 PB1 HTS	MEKK2wt confirm	MEKK2mut-MEK5	MEKK3 confirm
S=C(NC1CCCCC1)N1CCN(Cc2ccccc2)CC1	-2	105	2	0	7	143*	109	4	104
COCCNC(=S)N(CCc1c(C)[nH]c2ccc(Cl)cc12)Cc1cccnc1	.	124	24*	.	.	107	115	1	100
CC(C)C(C(=O)Nc1ccc(N2CCOCC2)cc1)N1C(=O)c2ccccc2C1=O (stereo not drawn)	8	-2.0*[inhibitor]	-25	1	3	2.0*[inhibitor]	107	7	103
NS(=O)(=O)c1ccc(NC(=O)Nc2ccc(C(F)(F)F)cc2)cc1	.	82	-5	.	.	79	.	.	.
O=C(CNC(=O)c1ccccc1)N/N=C/c1ccccc1Cl	-2	112	1	0	1	129*	96	0	100
CCOC(=O)CCSc1nc(C)c2cc(OC)ccc2n1	-5	90	2	0	1	72*[inhibitor]	80	-17	76
Cc1cc(-c2n[nH]c(=S)n2/N=C/c2ccc(Cl)c([N+](=O)[O-])c2)n[nH]1	2	109	0	1	12	155*	103	-5	104
Cc1sc2nc(C(C)C)nc(SCC(=O)NCc3ccco3)c2c1C	31	-6.0*[inhibitor]	-40	2	9	-1.0*[inhibitor]	100	2	104
COc1ccc(CNc2nc(NCc3ccc(OC)c(OC)c3)n(C(=O)c3cccs3)n2)cc1OC	15	89	-15	20	64	85	.	.	.
CS(=O)(=O)N1CCN(C(=O)COc2ccc3ccccc3c2)CC1	.	113	29	.	.	132*	100	-7	105
COC(=O)/C=c1/sc2nc3ccccc3n2c1=O	17	81	-15	0	0	80*[inhibitor]	98	-4	98
CC1(C)NC(=O)N(CCOc2ccc([N+](=O)[O-])cc2)C1=O	2	49	-40	0	-3	42*[inhibitor]	97	0	100
C/C(=N/Nc1ccc([N+](=O)[O-])cc1)c1ccc(C)cc1C	23	148*	8	0	1	112	110	4	109
Cc1cccc(/C=C/C(=O)c2ccc(N3CCOCC3)cc2)c1	10	.	86*	4	.	81	101	-1	101
Cc1nc2ccccc2c2oc(C(=O)Nc3ccc4c(c3)OCCO4)cc12	0	105	1	-1	-3	103	.	.	.
Cc1ccc2c(c1)C1NC(=S)NC(C)(O2)C1C(=O)Nc1ccc(Cl)cc1 (stereo not drawn)	0	102	0	0	0	146*	104	3	108
COc1ccccc1C1CC(=O)NC(C)=C1C(=O)OC(C)C (stereo not drawn)	-15	54	-15	0	0	49*[inhibitor]	96	-2	104
Cc1cc(NC(=O)c2cc(C)on2)n(-c2ccccc2)n1	-2	79	-4	2	6	74*[inhibitor]	98	3	97
O=C(O)c1ccc(N2CC3CC(C2)c2cccc(=O)n2C3)c(NC(=S)Nc2ccc(Cl)cc2Cl)c1 (stereo not drawn)	-3	17*[inhibitor]	-30	-1	-1	65*[inhibitor]	91	-7	95
Cc1cc(C)c(/C([O-])=C(/C(=S)Nc2ccc(SC(F)F)cc2)[n+]2ccccc2)cc1C	16	96	-4	3	0	103	.	.	.
COc1cc(NC(=S)N2CCCCC2C)cc(OC)c1OC (stereo not drawn)	24	104	3	0	3	102	.	.	.
c1ccc(COc2cccc(CN3CCc4ccccc4C3)c2)cc1	.	101	-1	.	.	97	.	.	.
COCCOC(=O)c1c(C)oc2ccc(NS(=O)(=O)c3ccc(C)cc3)cc12	.	119	29	.	.	135*	102	4	105
COc1ccc(OC)c(NC(=O)c2csc(Cl)c2OC)c1	.	104	7	.	.	104	.	.	.
Cc1cc(C)cc(N(CC(=O)Nc2ccccc2-c2ccccc2)S(=O)(=O)c2ccccc2)c1	8	107	0	6	18	134*	98	-4	102
SMILES	WT yeast gro inh	MEKK2 WT-MEK5	MEKK2 mut-MEK5	ABCB1 inh	ABCG2 block	MEKK3 PB1 HTS	MEKK2wt confirm	MEKK2mut-MEK5	MEKK3 confirm
CCCN(CCC)c1nc(NC2CCN(C(=O)OCC)CC2)nc(OC)n1	53	98	-1	3	10	98	.	.	.
CCOC(=O)CN1CCS(=O)(=O)CC1	-6	103	2	1	5	106	.	.	.
CCN1CCN(c2ccc(NC(=O)c3cccc(OCc4ccccc4)c3)cc2)CC1	16	171*	34	0	3	100	147	27	106
CC(C)CCN1C(=O)c2ccc(C(=O)Nc3ccc(Br)cc3C(=O)O)cc2C1=O	.	97	0	.	.	97	.	.	.
COc1cccc(-c2cc(N)nn2C(=O)Nc2ccc(Cl)cc2)c1	46	117	7	0	0	119	.	.	.
OC(CN1CCCCC1)Cn1c2ccc(Cl)cc2c2cc(Cl)ccc21 (stereo not drawn)	.	203*	48*	.	.	106	202	63	112
N#CC1=C(N)Oc2cc(O)c(Cl)cc2C1c1cccnc1 (stereo not drawn)	.	102	12	.	.	102	.	.	.
COc1cc2nc(N3CCN(c4cc(C)ccc4C)CC3)nc(N)c2cc1OC	.	186*	42*	.	.	106	226*	75*	113
CCOC(=O)CC(NC(=O)c1cccc2c1C(=O)N(Cc1cccnc1)C2)c1ccc(OCC)c(OC)c1 (stereo not drawn)	11	99	-1	1	2	98	.	.	.
Cc1ccc2cn[nH]c2c1[N+](=O)[O-]	-1	92	-8	0	2	99	.	.	.
O=C(Nc1ccc(Cl)cc1)Nc1ccccc1CC[N+](=O)[O-]	3	6.0*[inhibitor]	-19	0	19	4.0*[inhibitor]	105	-3	100
COc1ccc(-c2ccnc(SCC(=O)c3ccc(Cl)cc3)n2)cc1	30	100	8	0	2	102	.	.	.
CCc1c(C)nc(Nc2nc(C)c3cc(OC)ccc3n2)[nH]c1=O	49	105	0	2	8	100	.	.	.
